Compound activity deposited in PubChem by several laboratories.
Most compounds without a hit are left out; they make up all but 3.1% or so of the library.
LEDGF integ inh – blocks HIV-1 LEDGF/p75-dependent DNA integration. TR-FRET IN-LEDGF/p75 DNA integration, Eu/Cy5. AID 743269. inhibition, % at 3.7 µM. hit rate 0.64% among 370,000;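 active = inhibition above the screen-wide mean plus 3 SD, cut at about 13% in these data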;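 note: signal is the Cy5 over europium emission ratio at 671 and 618 nm; 0% = plate median of compound wells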
ATG4B inhibitor – blocks human ATG4B protease cleavage of LC3 substrate | hit rate 0.51% among 340,000 | ATG4B cleavage of LC3-PLA2, NBD-HPC fluorescence, 1 h | inhibition, % at 8.33 µM | Q9Y4P1; in the data active = inhibition above about 40%
Target sequence (Q9Y4P1 whole entry, looked up): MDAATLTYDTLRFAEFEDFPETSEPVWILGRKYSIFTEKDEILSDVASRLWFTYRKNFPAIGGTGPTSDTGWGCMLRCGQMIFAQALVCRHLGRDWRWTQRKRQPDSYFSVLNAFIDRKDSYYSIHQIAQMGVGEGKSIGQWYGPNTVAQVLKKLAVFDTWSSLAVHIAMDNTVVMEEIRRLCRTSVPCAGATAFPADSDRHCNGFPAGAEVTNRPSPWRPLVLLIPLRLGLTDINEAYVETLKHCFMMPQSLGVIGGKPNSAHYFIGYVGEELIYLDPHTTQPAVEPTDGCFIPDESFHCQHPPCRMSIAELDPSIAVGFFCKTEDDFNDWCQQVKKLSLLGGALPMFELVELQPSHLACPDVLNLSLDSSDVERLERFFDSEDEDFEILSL
UHRF1 binding – human UHRF1 methylated DNA binding inhibitors. UHRF1 binding to methylated oligo, TR-FRET. inhibition, % at 4.4 µM. hit rate 0.75% among 370,000. AID 687016; in the data active = inhibition above about 21%;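 note: UHRF1 SRA domain binding a hemimethylated CpG hairpin DNA probe; 0% = median of test compound wells and 100% = reference inhibitor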
MBD2 inh – blocks human MBD2 binding to methylated DNA; inhibition, % at 4.4 µM; Q9UBB5; hit rate 0.31% among 370,000; TR-FRET, MBD2 binding to methylated oligonucleotide; in the data active = inhibition above about 13%
CSN inh – inhibitors of human CSN-mediated cullin deneddylation; hit rate 0.38% among 360,000; Purified CSN, SCF-Nedd8-OG deneddylation, fluorescence polarization; inhibition, % at 12.5 µM; Q92905;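 active = pattern-corrected inhibition above about 35%, with an unprinted fluorescence ratio check between 0.5 and 1.5, limit read from the data, passing the limit was not always enough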;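 note: 0% = enzyme with substrate and 100% = substrate without enzyme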
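Detection – fluorescence polarization · System – HEK293T-derived human Csn5 enzyme · Controls – substrate-only high control, full reaction low control · Timing – 90 min, room temperature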
rCAG RNA binder – molecules binding r(CAG) RNA repeats. r(CAG) RNA repeat, TO-PRO-1 dye displacement fluorescence. inhibition, % at 3 µM. hit rate 1.3% among 370,000. AID 651821;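 active = inhibition above the plate cutoff, the mean of all test compounds on that plate plus 3 SD, cut at about 35% in these data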;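 note: 0% = DMSO alone and 100% = 100 µM mitoxantrone as full dye displacement; higher means more dye released from RNA so lower well fluorescence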
CSN deneddyl val – Csn5 (human) deneddylation inhibition, single-concentration validation; shares compounds with CSN inh; Csn5 deneddylation of SCF-Nedd8OG, fluorescence polarization, 90 min; inhibition, % at 16.6 µM; hit rate 62% among 540; in the data active = inhibition above about 50%;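 note: 0% = DMSO with enzyme and 100% = no enzyme wells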
MMP2 cntr CSN – MMP-2 (human) inhibition, counter-screen for CSN hits | shares compounds with CSN inh | recombinant MMP-2, FRET substrate fluorescence, 60 min | inhibition, % at 16.6 µM | hit rate 33% among 540 | AID 720655;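 active = corrected plate-normalized z-score of 5 or more, or -5 or less, or inhibition of 15% or more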;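 note: plate controls were DMSO wells with enzyme for no effect and buffer wells lacking MMP-2 for full effect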
Thrombin counter – thrombin (bovine) inhibition, counter-screen for CSN hits | shares compounds with CSN inh | bovine thrombin cleavage of Ub4-pepOG, fluorescence polarization | inhibition, % at 16.6 µM | hit rate 49% among 540 | AID 720656;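 active = inhibition at or above a set limit, with a fluorescence interference ratio between 0.5 and a set maximum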
UHRF1 DNA bind – inhibits human UHRF1 binding to methylated oligonucleotide, MBD2 counter-screen | shares compounds with MBD2 inh | TR-FRET | inhibition, % at 4.4 µM | hit rate 25% among 1,000; in the data active = inhibition above about 21%;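 note: UHRF1 SRA domain binding a labeled hemimethylated CpG hairpin DNA; 0% = vehicle only and 100% = reference inhibitor with vehicle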
MBD2 confirm – confirmation of human MBD2-DBD methylated oligonucleotide binding inhibitors | shares compounds with MBD2 inh | hit rate 26% among 1,000 | inhibition, % at 4.4 µM | AID 720531 | TR-FRET MBD2-DBD binding to methylated oligonucleotide
IN multimer act – counter-screen for LEDGF/p75 integration inhibitors: HIV-1 integrase multimerization activators; TR-FRET HIV-1 integrase multimerization, biochemical; hit rate 17% among 2,000; shares compounds with LEDGF integ inh; activation, % at 7.7 µM; in the data active = activation above about 8.9%
TR-FRET interf – TR-FRET optical interference, LEDGF/p75 integration counter-screen; shares compounds with LEDGF integ inh; TR-FRET optical interference counterscreen, HIV-1 IN multimerization; inhibition, % at 7.7 µM; 2,000 tested, under 10 active; AID 1053135;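 active = inhibition above the mean over all tested compounds plus 3 SD, which no compound reached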;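 note: 0% = integrase with antibodies and DMSO and 100% = antibodies without integrase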
IN-LEDGF confirm – confirmation of HIV-1 LEDGF/p75-dependent integration inhibitors; AID 1053136; inhibition, % at 3.7 µM; hit rate 36% among 2,000; shares compounds with LEDGF integ inh; TR-FRET LEDGF/p75-dependent HIV-1 integration, biochemical
Active calls of the source: *; i = inactive; · = not tested or not shown. Cut-off read from the data, not from the text of the source, unless noted: active = inhibition above about 14%; inactive = the rest.

SMILES	LEDGF integ inh	ATG4B inhibitor	UHRF1 binding	MBD2 inh	CSN inh	rCAG RNA binder	CSN deneddyl val	MMP2 cntr CSN	Thrombin counter	IN multimer act	TR-FRET interf	IN-LEDGF confirm	others
COc1ccc(/C=N/NC(=O)c2cc(O)c(O)c(O)c2)cc1Cn1cc([N+](=O)[O-])cn1	69*	-2	28*	15*	25	31	·	·	·	54*	-270	87*	UHRF1 DNA bind=20;MBD2 confirm=14*
COc1ccc(OC)c(N2C(=O)[C@@H]3C(c4ccccc4Cl)=NO[C@@H]3C2=O)c1	23*	-7	67*	26*	40*	24	69*	12	7	4	-20	26*	UHRF1 DNA bind=38*;MBD2 confirm=18*
COc1cc(N(C)C)ccc1C=c1c2ccccc2n2c1cc(-c1ccccc1)[n+]2C	-1	30	43*	27*	71*	14	-15	73*	57*	·	·	·	UHRF1 DNA bind=62*;MBD2 confirm=58*
COc1ccc(S[C@]2(C(=O)N3CCOCC3)CC(=O)N(C(=O)CCc3ccccc3)[C@@H]2c2ccc(OC)cc2)cc1	2	·	-2	-5	·	8	·	·	·	·	·	·
CC(C)(CS(=O)(=O)[O-])NC(=O)CC[N+](C)(C)CCO	39*	-10	92*	54*	26	-1	·	·	·	122*	i	38*	UHRF1 DNA bind=95*;MBD2 confirm=85*
Cc1ccccc1CC(=O)Nc1nnc(-c2cccnc2)s1	-2	·	-2	-2	·	1	·	·	·	·	·	·
O=C1C2C(C(=O)N1/N=C/c1cc([N+](=O)[O-])c(O)cc1O)C1C=CC2C12CC2 (stereo unspecified)	18*	1	15	2	36*	15	71	17*	10	7	-37	20*
CN(CCO)c1cccc2c1S(=O)(=O)N(Cc1cn(Cc3ccc(Cl)cc3)nn1)Cc1ccccc1O2	-3	·	3	4	·	4	·	·	·	·	·	·
Cn1cccc1CC(=O)NN=C/C=C\c1ccco1	81*	·	85*	66*	·	20	·	·	·	11*	-54	31*	UHRF1 DNA bind=5;MBD2 confirm=7
CS(=O)(=O)c1ccc(C2=C(c3ccccc3)C(=O)OC2)cc1	3	4	34*	33*	0	1	·	·	·	·	·	·	UHRF1 DNA bind=46*;MBD2 confirm=45*
CCc1ccccc1NC(=O)CCS(=O)(=O)c1ccc(OC)cc1	16*	-1	75*	40*	0	-2	·	·	·	3	-11	-1	UHRF1 DNA bind=13;MBD2 confirm=4
COc1ccc(/C=C2/C(=O)N(c3ccccc3)N=C2C)cc1	·	-4	·	·	-5	·	·	·	·	·	·	·
C=Cc1ccc(C(=O)Nc2nnc(-c3cccnc3)s2)cc1	-1	·	2	3	·	7	·	·	·	·	·	·
Cc1nc(C)c(C(=O)NNS(=O)(=O)c2ccccc2)s1	1	-4	0	3	3	-2	·	·	·	·	·	·
O=C(NN1C(=O)/C(=C/c2ccc(O)c(O)c2)SC1=S)c1ccccc1	30*	9	-3	-1	50*	30	63*	20*	33*	12*	-42	54*
CC(COc1ccc(CC#N)cc1)CN1CCC(C(O)(c2ccccc2)c2ccccc2)CC1 (stereo unspecified)	6	·	6	-4	·	1	·	·	·	·	·	·
CCOC(=O)[C@@]12CN(C(=O)OC(C)(C)C)CC=C1N(Cc1ccc(OC)cc1)C(=O)[C@H]2CC(=O)N1CCCCC1	-2	·	-1	-2	·	0	·	·	·	·	·	·
CCOC(=O)C1=C(COC(=O)c2ccccc2OC)NC(=O)NC1C (stereo unspecified)	1	-5	-1	-2	-2	-4	·	·	·	·	·	·
CCN(CC)c1ccc(NC(=O)CCS(=O)(=O)c2ccc(Br)cc2)c(C)c1	17*	-7	54*	25*	10	6	·	·	·	35*	-128	12	UHRF1 DNA bind=63*;MBD2 confirm=30*
C[n+]1cccc2c(Br)ccc([O-])c21	45*	-7	6	-8	45*	2	103*	4	-10	4	-13	61*
O=C(O)c1ccc(-n2cccc2/C=C2/SC(=O)N(CC(=O)N3CCCC3)C2=O)cc1	36*	12	76*	44*	43*	26	·	31*	11	16*	-80	36*	UHRF1 DNA bind=85*;MBD2 confirm=49*
C#CCN1C(=O)S/C(=C\c2ccc(-c3ccc(Cl)c(C(=O)O)c3)o2)C1=O	-3	9	9	3	3	15	·	·	·	·	·	·
Cc1ccc(O)c(CNc2ccc(S(=O)(=O)Nc3nccs3)cc2)c1	3	-2	2	1	4	20	·	·	·	·	·	·
O=C1C=C(c2ccc(O)cc2)C[C@@H](c2ccc3c(c2)OCO3)C1	3	-16	17	5	2	-1	·	·	·	·	·	·
CCNc1nc(NC(C)C)nc(N(C#N)CC(=O)OC)n1	18*	-15	63*	32*	4	15	·	·	·	-1	4	2	UHRF1 DNA bind=7;MBD2 confirm=4
O=c1[nH]c(Nc2ccc(F)cc2)cc2ccccc12	53*	33	5	2	35*	1	73*	9	-34	1	-4	67*
CCOc1ccc(C(=O)Nc2cc(-c3nc4ccccc4[nH]3)ccc2Cl)cc1[N+](=O)[O-]	1	18	-2	-7	111*	24	·	-4	-7	·	·	·
Brc1ccc(Cn2nnc(-c3ccc(N4CCOCC4)cc3)n2)cc1	-5	·	0	1	·	2	·	·	·	·	·	·
CC(C)(C)c1ccc(-c2nnc3sc(COc4ccccc4)nn23)cc1	-1	·	-1	-7	·	0	·	·	·	·	·	·
